The source of these data is ChEMBL document CHEMBL1124394, “Synthesis and biological evaluation of 14-alkoxymorphinans. 2. (-)-N-(cyclopropylmethyl)-4,14-dimethoxymorphinan-6-one, a selective mu opioid receptor antagonist” (J Med Chem, 1989).

For assay [1], the target named is Delta-type opioid receptor (Mus musculus) (UniProt P32300). The following applies: Vas deferens.
Assay [2] deals with Mu-type opioid receptor (Rattus norvegicus) (UniProt P33535). Conditions: Vas deferens.
Assay [3] has as its target Kappa-type opioid receptor (Mus musculus) (UniProt P33534). The following applies: Vas deferens.
For assay [4], the target named is Kappa-type opioid receptor (Cavia porcellus) (UniProt P41144).
Assay [5] deals with Delta-type opioid receptor (Rattus norvegicus) (UniProt P33533). The following applies: Vas deferens.
For assay [6], the target named is Mu-type opioid receptor (Mus musculus) (UniProt P42866). The following applies: Vas deferens.
Assay [7] has as its system Oryctolagus cuniculus. In words: Percent change of volume in the respiratory activity was measured in rabbit at the 1 mg/kg dose given intravenously. The following applies: route intravenous. It is filed as functional. Summed up: (§1)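 Rabbits were dosed iv in saline (1.5 mL/kg); 1 N HCl was sometimes added to dissolve the compound. Percent change (±SE) in respiratory volume and rate was recorded.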

For assay [8], the target named is Mu-type opioid receptor (Cavia porcellus) (UniProt P97266).
Assay [9] has as its system Oryctolagus cuniculus. Put plainly: Percent change of rate in the respiratory activity was measured in rabbit at the 1 mg/kg dose given intravenously. Conditions: route intravenous. It is filed as functional. Summed up:
as §1

The subject of assay [10] is Oryctolagus cuniculus. Put plainly: Percent change of volume in the respiratory activity was measured in rabbit at the 0.1 mg/kg dose given intravenously. It is filed as functional. The following applies: route intravenous. Put shortly: as §1
The subject of assay [11] is Mus musculus. Put plainly: Percent reduction of analgesia induced by U-50,488 at 15 mg/kg after sc administration was measured in mice. Conditions: route subcutaneous. It is filed as functional. Summed up: (§2)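 Mice received the opioid agonist sc (morphine 10 mg/kg or U-50,488 15 mg/kg), then the test compound sc 20 min later in saline (10 mL/kg). Writhing was then induced with acetic acid. Read-out was percent reduction of agonist-induced analgesia.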

Assay [12] has as its system Oryctolagus cuniculus. In words: Percent change of rate in the respiratory activity was measured in rabbit at the 0.1 mg/kg dose given intravenously. It is filed as functional. Conditions: route intravenous. Summed up: as §1
Assay [13] concerns Mus musculus. Put plainly: Percent reduction of analgesia induced by morphine at 10 mg/kg after sc administration was measured in mice. Conditions: route subcutaneous. It is filed as functional. Summed up: as §2
Assay [14] addresses Opioid receptor (Rattus norvegicus, UniProt P33533+P34975+P33535). Put plainly: Inhibition of [3H]naloxone binding to opioid receptor in presence of NaCl. Type of assay: protein assay. Put shortly:
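Rat (male F1-albino, 140–180 g) whole brain minus cerebellum, homogenised in ice-cold 50 mmol/L Tris-HCl pH 7.4 with NaCl, centrifuged 18000g 10 min and rehomogenised. Nonspecific binding defined with 1 μmol/L levallorphan. Competitor tested at ≥5 concentrations in duplicate, two independent runs. IC50 taken graphically or from a least-squares sigmoid fit.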

The subject of assay [15] is Oryctolagus cuniculus. Put plainly: Percent change of rate in the respiratory activity was measured in rabbit at 0.1 mg/kg dose given intravenously. The following applies: route intravenous. It is filed as functional. Summed up: as §1

Structures are written as SMILES. Several values for one entry are separate records, joined by “and”; a condition that tells them apart may be missing. Identical values can stand only once.

Sequence of Mu-type opioid receptor (Cavia porcellus) (P97266 whole entry): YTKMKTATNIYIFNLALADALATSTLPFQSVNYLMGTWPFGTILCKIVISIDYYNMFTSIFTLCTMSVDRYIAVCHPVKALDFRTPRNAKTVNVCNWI
Sequence of Delta-type opioid receptor (Rattus norvegicus) (P33533 whole entry): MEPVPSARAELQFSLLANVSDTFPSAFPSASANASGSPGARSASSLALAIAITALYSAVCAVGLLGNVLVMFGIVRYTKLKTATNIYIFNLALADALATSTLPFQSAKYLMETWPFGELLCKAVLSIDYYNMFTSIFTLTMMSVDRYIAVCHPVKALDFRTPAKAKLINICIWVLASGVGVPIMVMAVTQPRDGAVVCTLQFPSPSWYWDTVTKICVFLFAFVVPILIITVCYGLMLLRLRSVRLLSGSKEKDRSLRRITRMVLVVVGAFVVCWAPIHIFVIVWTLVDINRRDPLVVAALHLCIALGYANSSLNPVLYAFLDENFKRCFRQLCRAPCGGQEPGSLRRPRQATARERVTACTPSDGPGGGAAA
Sequence of Mu-type opioid receptor (Mus musculus) (P42866 whole entry): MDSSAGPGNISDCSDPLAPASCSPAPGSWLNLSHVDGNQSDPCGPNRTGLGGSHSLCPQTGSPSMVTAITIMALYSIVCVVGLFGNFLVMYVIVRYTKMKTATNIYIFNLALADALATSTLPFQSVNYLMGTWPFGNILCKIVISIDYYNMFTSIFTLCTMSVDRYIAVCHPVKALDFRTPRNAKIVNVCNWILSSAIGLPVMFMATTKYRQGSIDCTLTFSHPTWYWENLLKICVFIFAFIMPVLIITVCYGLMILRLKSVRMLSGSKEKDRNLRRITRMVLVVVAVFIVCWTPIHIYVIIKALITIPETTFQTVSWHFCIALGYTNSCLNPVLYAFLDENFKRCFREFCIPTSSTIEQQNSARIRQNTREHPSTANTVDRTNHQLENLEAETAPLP
Sequence of Kappa-type opioid receptor (Cavia porcellus) (P41144 whole entry): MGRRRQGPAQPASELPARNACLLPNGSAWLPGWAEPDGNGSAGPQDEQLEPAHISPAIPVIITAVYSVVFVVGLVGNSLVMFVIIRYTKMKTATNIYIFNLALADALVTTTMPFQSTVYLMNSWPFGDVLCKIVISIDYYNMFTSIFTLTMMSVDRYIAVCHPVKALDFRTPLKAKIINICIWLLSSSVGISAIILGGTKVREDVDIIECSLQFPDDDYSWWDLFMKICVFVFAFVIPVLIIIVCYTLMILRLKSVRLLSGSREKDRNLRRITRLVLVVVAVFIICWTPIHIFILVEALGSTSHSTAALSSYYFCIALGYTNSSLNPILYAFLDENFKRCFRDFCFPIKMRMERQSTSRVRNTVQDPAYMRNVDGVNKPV
Sequence of Kappa-type opioid receptor (Mus musculus) (P33534 whole entry): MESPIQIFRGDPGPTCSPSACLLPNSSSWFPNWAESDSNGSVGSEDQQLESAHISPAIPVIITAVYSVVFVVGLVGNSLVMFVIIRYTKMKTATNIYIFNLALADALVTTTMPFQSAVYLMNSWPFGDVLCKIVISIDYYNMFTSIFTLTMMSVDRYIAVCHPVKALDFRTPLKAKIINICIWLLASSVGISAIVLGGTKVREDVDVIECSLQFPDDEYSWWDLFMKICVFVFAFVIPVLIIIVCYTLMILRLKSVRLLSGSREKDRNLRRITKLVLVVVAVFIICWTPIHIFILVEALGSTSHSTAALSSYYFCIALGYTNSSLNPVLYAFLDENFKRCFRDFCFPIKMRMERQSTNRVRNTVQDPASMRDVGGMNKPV
Sequence of Delta-type opioid receptor (Mus musculus) (P32300 whole entry): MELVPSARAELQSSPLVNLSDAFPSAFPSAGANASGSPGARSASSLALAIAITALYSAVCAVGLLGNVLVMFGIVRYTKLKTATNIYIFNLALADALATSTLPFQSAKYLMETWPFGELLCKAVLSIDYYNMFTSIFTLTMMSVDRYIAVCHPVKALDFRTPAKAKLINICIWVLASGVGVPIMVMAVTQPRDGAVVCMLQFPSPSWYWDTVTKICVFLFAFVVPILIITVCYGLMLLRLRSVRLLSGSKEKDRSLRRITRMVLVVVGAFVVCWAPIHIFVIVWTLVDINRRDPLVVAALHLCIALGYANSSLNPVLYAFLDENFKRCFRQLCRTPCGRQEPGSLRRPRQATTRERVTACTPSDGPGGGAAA
Sequence of Mu-type opioid receptor (Rattus norvegicus) (P33535 whole entry): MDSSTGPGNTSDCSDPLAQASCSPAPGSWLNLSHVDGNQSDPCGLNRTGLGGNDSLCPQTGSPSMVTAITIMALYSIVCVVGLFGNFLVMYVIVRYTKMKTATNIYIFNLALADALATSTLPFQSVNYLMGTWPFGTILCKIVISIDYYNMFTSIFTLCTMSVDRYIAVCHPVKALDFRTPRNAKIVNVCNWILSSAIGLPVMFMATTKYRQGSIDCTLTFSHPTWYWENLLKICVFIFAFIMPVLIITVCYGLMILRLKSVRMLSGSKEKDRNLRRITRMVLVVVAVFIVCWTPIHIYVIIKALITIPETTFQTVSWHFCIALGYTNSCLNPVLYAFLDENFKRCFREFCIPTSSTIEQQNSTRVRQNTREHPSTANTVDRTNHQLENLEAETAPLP

In the case of `COc1cccc2c1[C@]13CCN(CC4CC4)[C@H](C2)[C@]1(OC)CCC(=O)C3` [CYPRODIME], the Ke was 6.11 µM in assay [1]; 61.6 nM in assay [2]; 1550 nM in [3]; 1160 nM in assay [4]; 4.56 µM in assay [5]; 55.4 nM in assay [6]. Further, the Ke in assay [8] was determined as 31 nM. Besides, the Volume change in assay [7] is recorded as 21%. In assay [9], the Rate change is -6.9%.

The molecule `C=CCN1CC[C@]23c4c5ccc(O)c4O[C@H]2C(=O)CC[C@@]3(O)[C@H]1C5` [NALOXONE] showed a Volume change in assay [10] of 23%. The Reduction in [11] came out at 83%; in [13], 87%. In addition, the Rate change in [12] was determined as 7.3%.

As a reminder, the IC50 is the concentration that inhibits the measured activity by half. As to `C=CCN1CC[C@]23CCCC[C@H]2[C@H]1Cc1ccc(O)cc13` [LEVALLORPHAN], the IC50 in assay [14] was 1.1 nM and 0.54 nM.

Regarding `O=C1CC[C@@]2(O)[C@H]3Cc4ccc(O)c5c4[C@@]2(CCN3CC2CC2)[C@H]1O5` [NALTREXONE], the figures for the Reduction in assay [11] and in assay [13] were 19% and 94%, respectively. In addition, the Rate change in assay [15] worked out at 7.5%.
